Data as given in the RNAGym collection of RNA variant scans (doi:10.1002/anie.201605470).

B1: Osa-1-4 twister ribozyme (parent)
chain: CCGCCUAACACUGCCAAUGCCGGUCCCAAGCCCGGAUAAAAGUGGAGGGGGCGG

Variants of: B1
Experiment: self-cleavage, relative activity (ratio to wild type); higher = more cleavage; co-transcriptional
How it was run: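 Values are relative activity: the fraction cleaved, normalised to wild type. A doped DNA template for a 54-nucleotide twister ribozyme from Oryza sativa had 97 % wild-type base and 1 % of each other base at the 48 positions downstream of the cleavage site. The RNA was transcribed in vitro for 2 h at 37 °C so that it could cleave itself co-transcriptionally, then sequenced deeply, with cleavage status scored from the presence or absence of upstream sequence in reads.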

self-cleavage, 0.27:
C14G U18G

self-cleavage, 0.01:
G13C G53C
G13A U24G
C14A G45C
G13C G22C
G13C G49A
G13C G49U
G13C G49C
G13C G23C
G13U G48C
G13U G48A
G13U G48U
C14A C33G
G13U G47C
G13U G49A
G13U G49C
G13U G49U
G13C G42U
C14A G49C

self-cleavage, 0.21:
C14G

self-cleavage, 0.18:
C14G C52U

self-cleavage, 0.22:
C14G C20U
C14A G54U

self-cleavage, 0.09:
C14A G50A
C14G C21A
C14G G42A

self-cleavage, 0.1:
C14A G19A
C14G G54A
C14A G54A

self-cleavage, 0.16:
C14G C9G
C14G C21U
C14G C20G
C14A C20U
C14G U18A

self-cleavage, 0.12:
C14G C25U
C14A C20A

self-cleavage, 0.08:
C14A G22A
C14G C9U
C14A U12A
C14A G50C
C14G C32G
C14G G44U

self-cleavage, 0.05:
C14A G22U
G13U U12C
G13A U43A
G13A U43C
C14A C26U
C14A C26A
C14A U12C
C14A G53U
C14A G42C
C14A G42A
C14A G23A
G13C U18G
C14A C15U
C14A C15G
C14G C21G
C14G G47A
C14A G34C
C14A G34U

self-cleavage, 0.17:
C14G C20A

self-cleavage, 0.15:
C14G U18C

self-cleavage, 0.04:
C14A G19C
G13A U43G
G13A U24C
C14A G45A
C14A C31U
C14G G48C
C14G C9A
C14A U24C
G13U U43G
C14G G49A
G13C U18C
G13C G54U
G13U G54U
C14G G47C
C14G G47U
C14G C32U
G13C G34A
G13C U37G
G13U U37G
G13U G44U

self-cleavage, 0.13:
C14A
C14G C52G

self-cleavage, 0:
G13U G23C

self-cleavage, 0.07:
C14A G19U
C14G C27U
C14G C27G
C14G G22A
C14G G22U
C14G G22C
C14A G50U
C14G C25G
C14A C15A
C14A G34A
C14G G44C

self-cleavage, 0.14:
G13U U12G
C14G C52A

self-cleavage, 0.3:
C14G G54U

self-cleavage, 0.23:
C14G G44A

self-cleavage, 0.03:
C14A G45U
C14A C31A
C14G C27A
G13C G22A
C14G G48A
C14G G48U
C14A U24A
G13U U43C
C14A G42U
C14G G49U
C14G G49C
G13C G19A
G13C G19C
G13C U18A
C14G C25A
G13C G54A
G13U G54A
C14A C33A
C14G C32A
G13C G34U
G13C U37C
C14A G13A
C14A C20G
C14A C9A
G13C G42A
G13U U37C
C14A G49U
G13U G44C
G13U G44A

self-cleavage, 0.02:
G13C G53U
G13C G53A
C14A G22C
G13U U12A
C14A C31G
G13C G22U
C14A U24G
C14A C26G
G13U U43A
C14A G53C
G13C G19U
C14A G23U
C14A G23C
G13C G54C
G13U G54C
G13C G23A
G13C G23U
G13U G47A
G13U G47U
C14G G42U
G13C G34C
G13C U37A
G13U G23U
G13U G23A
C14A G13C
C14A G13U
G13C G42C
G13U U37A
C14A G49A

self-cleavage, 0.06:
C14A U43A
C14A U12G
C14A G53A
C14A C33U
C14G G54C
C14G G42C
C14A G54C
C14A C9G
C14A C9U
